In ChEMBL document CHEMBL1944567, “Synthesis, biological evaluation, and molecular modeling of chalcone derivatives as potent inhibitors of Mycobacterium tuberculosis protein tyrosine phosphatases (PtpA and PtpB)” (J Med Chem, 2012) one finds inhibition and solubility data, which are given here for 48 compounds.

Data set [1] addresses T1, Low molecular weight protein-tyrosine phosphatase A (Mycobacterium tuberculosis) (UniProt P9WIA1).
T1 sequence (whole entry): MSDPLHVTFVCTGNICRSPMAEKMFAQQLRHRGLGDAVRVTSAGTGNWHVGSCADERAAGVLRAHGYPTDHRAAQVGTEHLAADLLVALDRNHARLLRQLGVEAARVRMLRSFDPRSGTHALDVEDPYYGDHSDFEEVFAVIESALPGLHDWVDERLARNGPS
As to the kind of experiment: Inhibition of Mycobacterium tuberculosis PTP-A using p-nitrophenyl phosphate as substrate at 25 uM measured for 10 mins by spectrofluorimetry. The method in brief:
(§1)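 Single-point screen at 25 μM final compound, added from 1.0 × 10−3 M DMSO stock, with recombinant Mtb PtpA or PtpB (0.4 μg/μL final) in 20 mM imidazole pH 7.0 with 40 mM pNPP. Reaction started by adding enzyme. p-Nitrophenol release read at 410 nm every min for 10 min at 37 °C. Residual activity was taken from the absorbance difference between 6 and 2 min; two experiments, each in triplicate.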

Data set [2] concerns the target T2, Phosphotyrosine-protein phosphatase PTPB (Mycobacterium tuberculosis) (UniProt P96830).
T2 sequence (whole entry): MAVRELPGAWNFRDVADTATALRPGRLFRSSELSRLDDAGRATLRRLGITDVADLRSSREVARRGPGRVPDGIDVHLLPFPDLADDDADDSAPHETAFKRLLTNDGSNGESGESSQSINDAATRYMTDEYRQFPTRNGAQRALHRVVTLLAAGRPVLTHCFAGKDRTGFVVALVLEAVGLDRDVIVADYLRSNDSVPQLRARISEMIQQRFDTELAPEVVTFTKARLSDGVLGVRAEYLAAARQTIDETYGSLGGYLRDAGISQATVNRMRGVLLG
As to the kind of experiment: Inhibition of Mycobacterium tuberculosis PTP-B using p-nitrophenyl phosphate as substrate at 25 uM measured for 10 mins by spectrofluorimetry. The method in brief: as §1

Data set [3] is described as follows: Solubility of the compound. The class given is physicochemical.

A word on the inhibition: it is how much of the control response was suppressed. As for `COc1cc(OC)c(C(=O)/C=C/c2ccc3c(c2)OCO3)cc1OC`, the inhibition stood at 8% in data set [1] and 29% in data set [2]. The solubility entry in data set [3] is “soluble”.
The like results for `O=C(/C=C/c1cccc(Br)c1)c1ccc2c(c1)OCO2` were, in that order, 5%, 0% and “soluble”.
On to `COc1cccc(/C=C/C(=O)c2ccc3c(c2)OCO3)c1`, for which the inhibition in data set [1] stood at 10%; in data set [2], 0%. Also, in data set [3], the solubility entry is “soluble”.
As to `O=C(/C=C/c1ccc2ccccc2c1)c1ccc(Cl)c(Cl)c1`, the inhibition in data set [1] was found to be 9%; in data set [2] it was 18%. For the same compound, in data set [3], the solubility result is listed as “soluble”.
Taken in the same sequence, the figures for `O=C(/C=C/c1cccs1)c1ccc2c(c1)OCO2` were 7%, 0% and “soluble”.
Taken in the same sequence, the figures for `O=C(/C=C/c1ccc2ccccc2c1)c1cc(Cl)ccc1Cl` were 0%, 20% and “soluble”.
Taken in the same sequence, the figures for `O=C(/C=C/c1c(Cl)cccc1Cl)c1ccc2ccccc2c1` were 16%, 0% and “soluble”.
In the case of `O=C(/C=C/c1ccccc1F)c1ccc2c(c1)OCO2`, the values for the inhibition in data set [1] and in data set [2] were 9% and 0%, respectively. In addition, the solubility entry in data set [3] is given as “soluble”.
The like results for `O=C(/C=C/c1cccc([N+](=O)[O-])c1)c1ccc2ccccc2c1` were, in that order, 12%, 7% and “soluble”.
For the compound `Cc1ccc(/C=C/C(=O)c2ccc3ccccc3c2)cc1`, the inhibition came out at 8% in data set [1] and 28% in data set [2]. Further, the solubility result in data set [3] is on record as “soluble”.
Taken in the same sequence, the figures for `O=C(/C=C/c1cccc(Cl)c1)c1ccc2c(c1)OCO2` were 23%, 0% and “soluble”.
Consider `O=C(/C=C/c1ccc2ccccc2c1)c1ccc2c(c1)OCO2`, for which the inhibition in data set [1] was determined as 12%; in data set [2], 15%. Besides, in data set [3], the solubility entry is “soluble”.
The like results for `O=C(/C=C/c1ccccc1)c1ccc2c(c1)OCO2` were, in that order, 0%, 0% and “soluble”.
On to `O=C(/C=C/c1cccc(Br)c1)c1ccc2ccccc2c1`, for which the inhibition came to 0% in data set [1] and 20% in data set [2]. For the same compound, the solubility entry in data set [3] is given as “soluble”.
With `O=C(/C=C/c1cccc(Cl)c1)c1ccc2ccccc2c1`, the inhibition was 7% in data set [1] and 0% in data set [2]. Moreover, the solubility entry in data set [3] is recorded as “soluble”.
Taken in the same sequence, the figures for `COc1ccc(/C=C/C(=O)c2ccc3ccccc3c2)c(OC)c1OC` were 0%, 0% and “soluble”.
The like results for `COc1ccc(OC)c(C(=O)/C=C/c2ccc(OCc3ccccc3)c(OC)c2)c1` were, in that order, 12%, 16% and “soluble”.
For `COc1ccc(/C=C/C(=O)c2ccc3c(c2)OCO3)cc1`, the results for the inhibition in data set [1] and in data set [2] were 17% and 11%, respectively. Besides, the solubility result in data set [3] is reported as “soluble”.
The like results for `COc1cc(/C=C/C(=O)c2ccc(Cl)s2)ccc1OCc1ccccc1` were, in that order, 5%, 19% and “soluble”.
The like results for `O=C(/C=C/c1ccc2c(c1)OCO2)c1ccc2ccccc2c1` were, in that order, 13%, 0% and “soluble”.
The like results for `O=C(/C=C/c1ccc(-c2ccccc2[N+](=O)[O-])o1)c1ccc2ccccc2c1` were, in that order, 9%, 7% and “soluble”.
Regarding `O=C(/C=C/c1ccc(-c2ccccc2[N+](=O)[O-])o1)c1ccc2c(c1)OCO2`, the inhibition came out at 19% in data set [1] and 10% in data set [2]. The solubility result in data set [3] was “soluble”.
Consider `O=C(/C=C/c1cccc(C(F)(F)F)c1)c1ccc2ccccc2c1`, for which the results for the inhibition in data set [1] and in data set [2] were 24% and 0%, respectively. Also, the solubility entry in data set [3] was “soluble”.
Taken in the same sequence, the figures for `COc1cc(OC)c(OC)cc1/C=C/C(=O)c1ccc2c(c1)OCO2` were 19%, 19% and “soluble”.
Taken in the same sequence, the figures for `COc1ccc(/C=C/C(=O)c2ccc3c(c2)OCO3)cc1OC` were 19%, 0% and “soluble”.
Taken in the same sequence, the figures for `O=C(/C=C/c1cccc([N+](=O)[O-])c1)c1ccc2c(c1)OCO2` were 23%, 22% and “soluble”.
On to `COc1cccc(OC)c1/C=C/C(=O)c1ccc2c(c1)OCO2`, for which the inhibition turned out to be 4% in data set [1] and 0% in data set [2]. The solubility entry in data set [3] is given as “soluble”.
Consider `O=C(/C=C/c1cc2ccccc2nc1Cl)c1ccc2c(c1)OCO2`, for which the inhibition in data set [1] stood at 19%; in data set [2], 0%. In addition, the solubility entry in data set [3] is recorded as “soluble”.
Turning to `O=C(/C=C/c1cccs1)c1ccc2ccccc2c1`, the inhibition in data set [1] stood at 15%; in data set [2] it was 0%. Further, the solubility entry in data set [3] is on record as “soluble”.
Taken in the same sequence, the figures for `COc1cc(OC)c(C(=O)/C=C/c2ccc3c(c2)OCO3)c(OC)c1` were 0%, 15% and “soluble”.
Turning to `COc1cc(/C=C/C(=O)c2ccc3c(c2)OCO3)ccc1O`, the inhibition in data set [1] and in data set [2] was 0% in each case. For the same compound, the solubility entry in data set [3] was “soluble”.
As for `O=C(/C=C/c1cc(Cl)cc(Cl)c1)c1ccc2c(c1)OCO2`, the inhibition in data set [1] stood at 14%; in data set [2], 0%. In data set [3], the solubility entry was “soluble”.
Taken in the same sequence, the figures for `O=C(/C=C/c1ccc(Br)cc1)c1ccc2ccccc2c1` were 8%, 24% and “soluble”.
On to `COc1cc(OC)cc(C(=O)/C=C/c2ccc3ccccc3c2)c1`, for which the inhibition in data set [1] turned out to be 0%; in data set [2], 10%. Also, in data set [3], the solubility entry was “soluble”.
For the compound `O=C(/C=C/c1ccccc1Cl)c1ccc2ccccc2c1`, the results for the inhibition in data set [1] and in data set [2] were 0% and 13%, respectively. Also, in data set [3], the solubility result is recorded as “soluble”.
Consider `COc1cc(OC)c(OC)cc1/C=C/C(=O)c1ccc2ccccc2c1`, for which the inhibition in data set [1] stood at 7%; in data set [2], 0%. Also, the solubility entry in data set [3] is “soluble”.
Taken in the same sequence, the figures for `O=C(/C=C/c1ccc(Cl)cc1)c1ccc2ccccc2c1` were 13%, 27% and “soluble”.
The like results for `O=C(/C=C/c1ccc(F)cc1)c1ccc2c(c1)OCO2` were, in that order, 0%, 0% and “soluble”.
Taken in the same sequence, the figures for `O=C1COc2ccc(C(=O)/C=C/c3ccc4ccccc4c3)cc2N1` were 0%, 24% and “soluble”.
In the case of `O=C(/C=C/c1cccc2ccccc12)c1ccc2c(c1)OCO2`, the values for the inhibition in data set [1] and in data set [2] were 8% and 0%, respectively. Further, the solubility result in data set [3] is recorded as “soluble”.
Taken in the same sequence, the figures for `O=C(/C=C/c1ccc(F)cc1)c1ccc2ccccc2c1` were 13%, 14% and “soluble”.
As to `COc1ccc2nc(Cl)c(/C=C/C(=O)c3ccc4ccccc4c3)cc2c1`, the figures for the inhibition in data set [1] and in data set [2] were 22% and 17%, respectively. Also, the solubility result in data set [3] is listed as “soluble”.
With `COc1cccc(C(=O)/C=C/c2ccc3ccccc3c2)c1`, the inhibition in data set [1] and in data set [2] was 0% each time. Further, the solubility result in data set [3] is “soluble”.
As to `O=C(/C=C/c1ccc(Cl)c(C(F)(F)F)c1)c1ccc2ccccc2c1`, the inhibition worked out at 13% in data set [1] and 0% in data set [2]. Further, the solubility result in data set [3] is “soluble”.
In the case of `O=C(/C=C/c1ccc(Cl)c(Cl)c1)c1ccc2ccccc2c1`, the inhibition in data set [1] is 11%; in data set [2], 28%. For the same compound, the solubility entry in data set [3] is given as “soluble”.
Taken in the same sequence, the figures for `N#Cc1ccc(/C=C/C(=O)c2ccc3ccccc3c2)cc1` were 21%, 20% and “soluble”.
The like results for `CCCCOc1ccc(/C=C/C(=O)c2ccc3ccccc3c2)cc1` were, in that order, 8%, 17% and “soluble”.
The like results for `O=C(/C=C/c1ccccc1Cl)c1ccc2c(c1)OCO2` were, in that order, 5%, 0% and “soluble”.
